Data set [1] can be described thus: Lipophilicity, log D of the compound at pH 7.4. Format: physicochemical. The note with it: buffer.
The subject of another data set is CYP1A1. Nature of the data set: Induction of CYP1A1 mRNA expression in Sprague-Dawley rat hepatic microsomes at 17 mg/kg, po QD for 4 days relative to control. To be noted: read-out: FC. Type of data set: ADME, organism-based, Liver. The gist of the method: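 Male CD rats (226–325 g, n = 3) were dosed by oral gavage once daily for 4 days as a 1% w/v aqueous methylcellulose suspension (3–6 mg/mL, 5 mL/kg). At the end of the study, a left lateral liver lobe section was placed in RNALater and homogenised in TRIzol. RNA was purified, DNase-treated and converted to cDNA, and Cyp1a1 was read on low-density TaqMan arrays.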

For a further data set, the system named is CYP1A2. Nature of the data set: Induction of CYP1A2 mRNA expression in Sprague-Dawley rat hepatic microsomes at 17 mg/kg, po QD for 4 days relative to control. Type of data set: ADME, organism-based, Liver. The note with it: read-out: FC.
A short description of data set [2]: Cmax in Sprague-Dawley rat at 17 mg/kg, po QD measured on day 1. Type of data set: ADME, organism-based. Also on record: dose 17 mg/kg, route oral. The note with it: in vivo. The gist of the method:
(§1)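 Male CD rats (226−325 g), n = 3, given the compound once daily by oral gavage for 4 days. Vehicle was 1% (w/v) methylcellulose aq suspension at 3−6 mg/mL, dosed at 5 mL/kg (target 15−30 mg/kg). Tail vein blood was taken on days 1 and 4 up to 24 h postdose. Blood was diluted 1:1 with water, extracted by acetonitrile protein precipitation and analysed by LC−MS/MS against calibration standards in diluted blood.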

The nature of data set [3]: Cmax in Sprague-Dawley rat at 17 mg/kg, po QD measured on day 4. Format: ADME, organism-based. Also noted: dose 17 mg/kg, route oral. To be noted: in vivo. Put shortly: as §1
A short description of data set [4]: AUC in Sprague-Dawley rat at 17 mg/kg, po QD measured on day 1. Type of data set: ADME, organism-based. To be noted: in vivo. Put shortly: as §1
Data set [5] in a line: AUC in Sprague-Dawley rat at 17 mg/kg, po QD measured on day 4. Format: ADME, organism-based. The note with it: in vivo. The gist of the method: as §1
Data set [6] concerns Rattus norvegicus. Nature of the data set: Dose normalized AUC in Sprague-Dawley rat at 17 mg/kg, po QD measured on day 1. Type of data set: ADME, organism-based. The note with it: in vivo. The gist of the method: as §1
Data set [7] deals with Rattus norvegicus. Nature of the data set: Dose normalized AUC in Sprague-Dawley rat at 17 mg/kg, po QD measured on day 4. The note with it: in vivo. Type of data set: ADME, organism-based. Put shortly: as §1

Each structure is given as a SMILES string.

For orientation: logD means lipophilicity at a set pH, counting ionised and neutral species. A lower logD goes with lower lipophilicity. By Cmax is commonly meant the highest concentration seen after dosing. What is called AUC is the area under the concentration-time curve, a measure of exposure. Read a low AUC as less exposure.

The molecule `Cc1c(-c2noc(-c3ccc(OC(C)C)c(C#N)c3)n2)cnc2c1CCN(C(CO)CO)C2` came in with a logD in data set [1] of 2.15. Also, the fold induction at 96 h stood at 0.9 with CYP1A1 and 2 with CYP1A2. Also, the Cmax in data set [2] is 1610 ng/mL; in data set [3], 2170 ng/mL. The AUC amounted to 12900 ng·h/mL in [4] and 16800 ng·h/mL in [5]. The values for the AUC/dose with Rattus norvegicus [6] and with Rattus norvegicus [7] were 46 kg·min/L and 59 kg·min/L, respectively.

Values taken from ChEMBL document CHEMBL3627702, “Navigating CYP1A Induction and Arylhydrocarbon Receptor Agonism in Drug Discovery. A Case History with S1P1 Agonists” (J Med Chem, 2015).
